bCat KO growth = primary screen for growth suppressors in beta-catenin knockout HCT116 cells (colon tumor, human) | HCT116 beta-catenin knockout viability, CellTiter-Glo, 60 h; active compounds read low | AID 818, 2007 | hit rate 1.5% among 140,000 | viability, % at 10 µM;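 active = viability at or under a set limit, the compound median less 4 SD, cut at about 6% in these data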;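 also: 0% = Hyamine 1622 control at 20 µM and 100% = untreated cell control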
HCT116 PTEN-null = growth suppression of PTEN-null HCT116, primary screen, cell-based, CellTiter-Glo | viability, % at 10 µM | hit rate 1.2% among 140,000 | HCT116 PTEN-null viability, 60 h; active compounds read low;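 active = viability at or below a set limit, 4 SD under the median of all tested compounds, cut at about 3.7% in these data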;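 also: PTEN knockout HCT116 line with beta catenin targeted HCT116 as companion control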
PMI activator = activators of human PMI, primary screen, biochemical, fluorescence intensity, near-Km mannose 6-phosphate; hit rate 0.005% among 190,000; AID 1214, 2008; purified human PMI, coupled resazurin fluorescence, 20 min; active compounds read high; 1 = vehicle control, 0 substrate-free wells; activation factor at 20 µM;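 active = activation factor of 2 or more at 20 µM, relative to plate controls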
Target sequence (P34949 whole entry, looked up): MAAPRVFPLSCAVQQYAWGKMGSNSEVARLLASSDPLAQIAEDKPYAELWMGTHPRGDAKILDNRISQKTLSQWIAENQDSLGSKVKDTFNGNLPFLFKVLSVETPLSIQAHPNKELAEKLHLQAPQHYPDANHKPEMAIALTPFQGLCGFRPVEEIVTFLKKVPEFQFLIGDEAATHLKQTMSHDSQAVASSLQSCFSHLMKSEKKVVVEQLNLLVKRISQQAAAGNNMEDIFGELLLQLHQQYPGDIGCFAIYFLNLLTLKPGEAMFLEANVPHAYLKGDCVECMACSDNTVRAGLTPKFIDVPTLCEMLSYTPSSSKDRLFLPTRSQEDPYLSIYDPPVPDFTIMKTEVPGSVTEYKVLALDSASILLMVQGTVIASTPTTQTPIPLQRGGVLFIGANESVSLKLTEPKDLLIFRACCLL
L major viab = Leishmania major promastigote growth inhibition, primary screen | Leishmania major promastigotes, resazurin fluorescence viability | inhibition, % at 10 µM | hit rate 9% among 200,000 | AID 1063, 2008; in the data active = inhibition above about 50%;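 also: promastigotes grown with compound for 44 hours at 28 °C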
PMI act satM6P = human PMI activators, high substrate, primary screen, biochemical, fluorescence intensity, near-saturating mannose 6-phosphate. activation factor at 20 µM. hit rate 0.34% among 190,000. coupled PMI enzyme assay, resazurin fluorescence, 20 min; active compounds read high; 1 = untreated enzyme, 0 = substrate-free blank. AID 1216, 2008. Mannose-6-phosphate isomerase (Homo sapiens), P34949;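 active = activation factor of 2 or more at 20 µM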
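Test system – human PMI in coupled enzyme assay · Timing – 20 min incubation at room temperature · Detection – Diaphorase-driven resazurin-to-resorufin fluorescence, excitation 544, emission 590 nm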
The depositor's hits bear a star; x = not tested or not shown. In the library only some 9.6% were active in any assay of this set; here they are far more common.

SMILES	bCat KO growth	HCT116 PTEN-null	PMI activator	L major viab	PMI act satM6P
C=CCNC(=O)c1onc(CCl)c1C(=O)OC	93	92	1	101*	0.9
O=C(COC(=O)Cc1ccccc1F)Nc1ccc2c(c1)OCCO2	92	92	0.8	-5	0.9
O=C(CN1CCN(Cc2ccccc2F)C1=O)NCc1ccco1	87	97	1.1	4	1.1
CCN1CCN(c2nc3sc4c(c3c(=O)n2-c2ccc(OC)cc2)CCCCC4)CC1	93	81	0.9	98*	0.9
COc1ccc(CNCCC(c2ccccc2)c2ccc3c(c2)OCO3)cc1 (stereo unspecified)	10	22	1.1	100*	1.1
COc1cc(C(=O)ON=C2C(C)=CC(=O)C=C2C)cc(OC)c1OC	77	85	0.4	74*	0.3
COc1ccc(-c2ccc(C(c3c(C)[nH][nH]c3=O)c3c(C)[nH][nH]c3=O)o2)c([N+](=O)[O-])c1	x	x	1.1	61*	1
COc1ccc(NC(=O)COC(=O)c2c3c(nc4ccccc24)CCCC3)cc1	39	x	1	94*	1.1
Cc1cc(Nc2ccccc2Cl)n2nnnc2n1	92	99	1	87*	1
CCCCn1c(NC(=O)C2CCCCC2)nc2ccccc21	5.2*	9	1	71*	1.1
OCCNCCCCOc1cccc(Br)c1	88	90	0.9	89*	0.9
CC1CCc2c(sc(NC(=O)CSc3nc4c(c(C(F)(F)F)n3)CCc3ccccc3-4)c2C(N)=O)C1 (stereo unspecified)	94	100	1	-4	1
COc1ccc(N=C2SC(CC(=O)Nc3ccccc3)C(=O)N2CCc2ccccn2)cc1 (stereo unspecified)	86	87	0.9	60*	0.9
O=c1oc(-c2cccs2)nc2ccccc12	99	97	1	-4	1
Cc1cc(NC(=O)c2ccccc2-c2ccccc2)ccc1Br	69	59	1	80*	0.9
Cc1ccc(/C=C/c2ccc(=O)n(Cc3ccccc3Cl)n2)cc1	84	83	0.9	-2	1
Cc1ccc(NC(=O)/C(=C/c2ccco2)c2ccccc2)c(C)c1	85	89	0.9	48	1
Clc1ccc(CSc2ncnc3nc[nH]c23)cc1	95	81	0.9	-10	1
CC(=O)N(C(C)=O)S(=O)(=O)c1ccc(N=NN2CCCCC2)cc1	90	97	1	9	1.1
CCN1CCN(c2ccc(NC(=O)c3ccc([N+](=O)[O-])o3)cc2Cl)CC1	x	x	1	101*	0.9
Cc1ccc2c(c1)C(=O)C(=O)N2CC(=O)Nc1ccc(N2CCOCC2)cc1	x	x	x	-2	x
CSc1nnc2c(n1)OC(C1CC=C(C)CC1)Nc1ccccc1-2 (stereo unspecified)	x	x	1.1	x	1
CCCN(CCC)CCCNC(=S)Nc1ccc2nc(N3CCN(CC)CC3)cc(C)c2c1	x	x	1.2	94*	1
CCN(Cc1ccccc1)S(=O)(=O)c1ccc(S(=O)(=O)N(Cc2ccccn2)Cc2ccco2)cc1	73	66	1	2	1
Cc1cc([N+](=O)[O-])nn1CC(=O)NCc1cccs1	102	107	1.1	-6	0.9
SMILES	bCat KO growth	HCT116 PTEN-null	PMI activator	L major viab	PMI act satM6P
CC(C)(Oc1ccc(Cl)cc1)C(=O)N1CCN(c2ccccn2)CC1	79	69	0.9	62*	0.9
N=c1n(CCN2CCOCC2)c2ccccc2n1CC(=O)c1ccc(Cl)c(Cl)c1	63	66	1.3	66*	1.6
CC(=O)Nc1ccc(N2CCOCC2)c([N+](=O)[O-])c1	x	x	1	-4	1
Cc1ccc(S(=O)(=O)NC2CCCC(C(=O)O)C2)cc1 (stereo unspecified)	91	112	1	-2	1
O=C(O)C1CC(=O)N(c2ccc(OCc3ccc(Cl)cc3Cl)cc2)C1 (stereo unspecified)	3.3*	3.2*	0.9	-5	0.9
CC(C)Cn1[nH]c2c3c(ccc2c1=O)C(=O)c1ccccc1C3=O	65	58	0.8	90*	0.4
Cc1[nH]n(C(N)=S)c(=O)c1N=Nc1cc(-c2ccc(Br)cc2)[nH]n1	x	x	1.2	57*	1.1
CCN(C(=O)CSc1nncn1-c1ccccc1)c1c(N)n(Cc2ccccc2)c(=O)[nH]c1=O	91	101	1	-4	1
O=[N+]([O-])c1ccc(Nc2nc(NC3CCCCC3)nc(N3CCCC3)n2)cc1	x	x	1	98*	1
CCNc1nc(C(=O)O)nc(N2CCOCC2)n1	x	x	1	-9	1

Bioassay records from PubChem.
